From PubChem BioAssay
Most compounds without a hit are left out; they make up all but 1.4% or so of the library.
MT1-MMP act inh: MT1-MMP (human) activation inhibition. GFP/RFP ratio change, % at 20 µM. P50281. HT1080 RFP-PRO-GFP cells, GFP/RFP ratio fluorescence, overnight; percent of plate control window, DMSO zero. 0.061% of 360,000 active;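 active = GFP/RFP ratio change of at least 30% with cell ATP level not reduced by more than half and red fluorescence within 50% of control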
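Material – HT1080 RFP-PRO-GFP cells · Control set – DMSO wells and RFP-L50D-GFP cells · Incubation – overnight cell settling, then overnight compound exposure, 37 °C, 5% CO2 · Compound dosing – single-point 20 µM compound, 1% DMSO · Read-out – GFP/RFP fluorescence ratio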
DAGLB inhibitor: blocks human DAGLB lipase activity; HEK293T DAGLB membrane lysate, EnzChek fluorogenic substrate; inhibition, % at 5.17 µM; Q8NCG7; AID 504411; 0.059% of 340,000 active; in the data active = inhibition above about 34%;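 note: 0% = enzyme with vehicle and 100% = wells lacking enzyme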
DDE Tn7 FP inh: DD(E)-Tn7 binding inhibition, primary FP screen; AID 720508; P02675; 0.13% of 370,000 active; inhibition, % at 8.3 µM; FP displacement of FITC-Tn7 peptide from fibrin DD(E); 0% = median of compound wells per plate;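 active = inhibition above the mean of compounds falling within the control limits plus 3 SD of them, cut at about 14% in these data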;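 note: 0% = plate median of compound wells and 100% = 10 µM Aha-Tn7 peptide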
Target sequence (P02675 whole entry, looked up): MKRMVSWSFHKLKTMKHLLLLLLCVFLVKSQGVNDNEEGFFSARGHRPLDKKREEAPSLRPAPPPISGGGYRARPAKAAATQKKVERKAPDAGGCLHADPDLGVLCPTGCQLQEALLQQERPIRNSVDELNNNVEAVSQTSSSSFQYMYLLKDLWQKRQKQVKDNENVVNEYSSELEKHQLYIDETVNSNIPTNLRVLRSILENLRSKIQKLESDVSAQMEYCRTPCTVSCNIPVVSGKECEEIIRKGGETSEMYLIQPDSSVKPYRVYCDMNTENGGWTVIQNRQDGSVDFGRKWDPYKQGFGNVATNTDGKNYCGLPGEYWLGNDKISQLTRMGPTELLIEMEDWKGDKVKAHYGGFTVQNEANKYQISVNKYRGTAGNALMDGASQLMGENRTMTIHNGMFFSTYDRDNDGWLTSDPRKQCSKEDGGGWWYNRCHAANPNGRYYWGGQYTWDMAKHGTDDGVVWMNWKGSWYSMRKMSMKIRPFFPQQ
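Measure: % inhibition scaled between sample-field median and high-control FP; Test system: human fibrin DD(E); Quantity: 2 µM final DD(E) protein; Doses: one dose, 8.3 µM nominal; Schedule: compound with protein 10 min, then 3 h after probe, room temperature; Detection: fluorescence polarization; Medium: Tris buffer with calcium and detergent, pH 7.8.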
Tn6 DDE FP: disrupts Tn6 cyclic peptide binding to fibrin D-Dimer-E complex; inhibition, % at 8.3 µM; 0.21% of 370,000 active; Fibrin DD(E) TRITC-Tn6 fluorescence polarization displacement;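 active = inhibition above a per-campaign cutoff: mean of compounds within control limits plus 3 SD, cut at about 15% in these data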;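 note: 0% = median of all compound wells on the plate and 100% = blocking peptide control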
TAG inh: triacylglycerol accumulation inhibition; H9c2 cells, Nile Red lipid (TAG) fluorescence; cells loaded with 200 µM oleic acid; inhibition, % at 12.5 µM; 0.66% of 230,000 active; AID 651582;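 active = pattern-corrected inhibition of lipid staining of at least 50% with the nuclear-stain viability signal not falling by more than 50%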;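 note: 0% = DMSO wells and 100% = triacsin C control wells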
Cardio protect: protects H9c2 cardiomyocytes from peroxide injury; H2O2 injury protection, ATPLite, 2 h; protection from H2O2 cell death, % at 20 µM; 0.63% of 360,000 active;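 active = compounds giving at least 50% protection of heart cells from peroxide-induced death in the single-dose screen, raw or plate-pattern-corrected value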;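 note: 0% = DMSO wells with peroxide and 100% = DMSO wells without peroxide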
MT1-MMP act val: MT1-MMP (human) activation inhibition, single-concentration validation | HT1080 RFP-PRO-GFP cells, GFP and RFP fluorescence ratio, overnight | inhibition, % at 20 µM | 10% of 200 active | shares compounds with MT1-MMP act inh;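 active = inhibition of at least 50% in the primary cell screen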
* = called active by the depositor; nt = not tested or not shown.

SMILES	MT1-MMP act inh	DAGLB inhibitor	DDE Tn7 FP inh	Tn6 DDE FP	TAG inh	Cardio protect	MT1-MMP act val
CCOC(=O)[C@]12CCCC=C1N(Cc1ccc(OC)cc1)C(=O)[C@@H]2CC(=O)N1CCC(c2ccccc2)CC1	nt	nt	-5.1	-2.4	nt	nt	nt
Nc1[nH]c(C(=O)c2ccccc2)c(-c2ccc(Cl)cc2Cl)c1C(=O)c1cccs1	nt	nt	0.4	4.5	nt	nt	nt
CN1/C(=C\C(=O)CN2C(=O)NC3(CCCCCC3)C2=O)C(C)(C)c2ccccc21	33.7*	1.4	-3.2	-6.8	-19.8	-19.4	26.8
CCC(=O)N1CCC1(C)C(=O)Nc1ccc(F)cc1 (centres undefined)	34.1*	nt	9.0	3.8	2.5	-4.7	-0.2
COc1ccc(-c2nnc(SCC(=O)Nc3ccc4cn[nH]c4c3)n2Cc2ccco2)cc1	nt	nt	2.0	-3.2	nt	nt	nt
Clc1ccc([C@H]2OC[C@@]3(CNCc4ccc5c(c4)OCO5)CS[C@H](c4ccc(Cl)cc4)N23)cc1	nt	nt	7.4	1.4	nt	nt	nt
Cc1ccsc1C(=O)OCc1cc(=O)n2ccsc2n1	-5.1	0.1	1.2	-9.2	-2.2	30.7	nt
O=C(Nc1ccc(S(=O)(=O)Nc2ccccc2)cc1)C1COc2ccccc2O1 (centres undefined)	31.4*	0.4	-2.5	-1.4	nt	-12.6	6.7
CN1C2=CC=CC=CC2=[N+](C)C12C=CC(=[N+]([O-])[O-])C=C2[N+](=O)[O-] (centres undefined)	38.9*	9.7	-6.6	-5.7	0.1	-1.3	30.6
CNc1ccccc1C(C)(C)c1cc(-c2ccco2)n[nH]1	33.9*	10.4	3.9	-1.3	nt	5.0	7.8
Cc1ccc(/C=C(\C#N)c2nn(-c3ccccc3)c(N)c2C#N)cc1	-2.6	-3.6	2.4	4.6	nt	-6.3	nt
CN(CC(=O)Nc1cc([N+](=O)[O-])ccc1Cl)Cc1ccc(Br)cc1	35.9*	-7.0	3.2	6.5	nt	0.8	6.2
Cc1cccc(C)c1-n1nnnc1C1(C)Cn2nccc2C(=O)N1Cc1ccc(F)cc1 (centres undefined)	nt	nt	0.1	5.3	nt	nt	nt
Cc1sc2nc(CSCC(=O)Nc3c(F)cccc3F)[nH]c(=O)c2c1C	-1.6	0.9	-0.7	0.6	-8.2	27.0	nt
COc1cc(NS(=O)(=O)c2ccc(C)cc2)c2c(c1N)C(=O)c1ccccc1C2=O	47.2*	10.8	-7.2	-0.7	28.1	-0.2	21.9
O=C(Oc1ccc2c(-c3ccccc3)cc(=O)oc2c1)c1cccs1	-10.5	-6.7	-3.0	-1.6	2.3	39.7	nt
CN(c1cc2c(c3c1ccn3C)C1CCC2C1)C1CCCCC1 (centres undefined)	34.9*	nt	-0.8	-1.7	nt	-7.5	1.2
COc1cc(-c2cc(=O)c3c(O)c(OC)c(OC)cc3o2)cc(OC)c1O	31.2*	0.3	6.6	-13.5	nt	-3.1	35.3
O=C(/C=C(\c1ccc(Cl)cc1)n1cncn1)c1ccc(Cl)cc1	31.5*	-1.1	nt	nt	nt	-2.2	28.5
COC(=O)c1cc(Cl)c(NC(=O)/C=C/c2ccc(Cl)cc2)cc1OC	-0.5	0.4	1.3	5.0	nt	-9.5	nt
CCn1c2ccccc2nc2cc3c(cc21)c(Cl)c(=O)c1ccccc13	35.7*	1.4	-4.9	11.6	11.2	-11.4	-2.2
COc1ccc(Br)cc1CNc1ccc(O)cc1	52.4*	6.2	-2.5	9.0	-20.5	5.3	0.3
O=C(NCCCn1ccnc1)c1cccnc1	31.9*	-0.8	-5.8	-0.7	7.1	11.7	2.0
CSc1ccc(C=NNC(=O)c2cc(-c3ccc(Cl)cc3)n[nH]2)cc1	nt	nt	1.2	8.1	nt	nt	nt
Cc1ccc2c(c1)-n1c(nc3ccccc3c1=O)C(Cc1ccc(O)cc1)NC2=O (centres undefined)	nt	nt	0.3	-1.2	nt	nt	nt
SMILES	MT1-MMP act inh	DAGLB inhibitor	DDE Tn7 FP inh	Tn6 DDE FP	TAG inh	Cardio protect	MT1-MMP act val
CN1/C(=C/C=C/c2n(C)c3cc([N+](=O)[O-])c([N+](=O)[O-])cc3[n+]2C)C(C)(C)c2ccccc21	96.6*	18.8	-2.7	-5.6	-42.2	-21.1	94.3*
O=S(=O)(c1ccc2nc(COc3ccc(Cl)cc3Cl)[nH]c2c1)N1CCOCC1	35.0*	-6.3	-1.4	-6.0	nt	-2.0	14.4
O=C1NC(c2ccccc2)c2c(-c3ccccc3)n[nH]c21 (centres undefined)	nt	nt	1.5	-5.7	nt	nt	nt
O=[N+]([O-])c1ccc(N2CCCCC2)s1	32.2*	3.9	2.5	-1.9	nt	-2.7	22.2
COc1cc(NC(=O)c2ccccc2)c(C)cc1NC(=O)CSc1nnc(COc2ccccc2)n1Cc1ccco1	nt	nt	-2.5	-3.1	nt	nt	nt
CC(=O)N(C)c1ccc(N=Cc2cc3c(cc2[N+](=O)[O-])OCO3)cc1	1.8	-1.0	0.3	2.5	-11.5	0.7	nt
CCOc1ccccc1NC(=O)c1cc(=O)c2ccccc2o1	-5.5	0.8	8.5	2.3	nt	-2.2	nt
C=C(C)CSc1nnc(-c2cc(-c3ccccc3)n[nH]2)n1N	nt	nt	8.0	8.5	nt	nt	nt
Nc1ccc2cc3ccc(N)cc3nc2c1	nt	nt	4.3	1.7	nt	nt	nt
N#CCCN1CCCc2cc(N=Nc3ccc(C(F)(F)F)cc3)ccc21	31.8*	nt	-3.4	-5.9	57.3*	-10.5	28.2
O=[N+]([O-])c1cc(Br)c(O)c(C=Nc2ccc(N3CCOCC3)cc2)c1	40.5*	11.0	3.3	13.0	11.5	-8.7	3.9
COC(=O)c1sc2nc(CSc3nc4ccc(C)cc4[nH]3)[nH]c(=O)c2c1C	-40.9	3.2	0.1	1.5	21.9	10.1	nt
COc1cc(/C=C/c2cc(OC(C)=O)c3ccccc3n2)c(OC(C)=O)c([N+](=O)[O-])c1	36.9*	1.4	0.1	-2.1	nt	4.9	23.6
c1ccc(-c2ccc(CNc3nc(-c4ccccn4)nnc3-c3ccccc3)cc2)cc1	nt	nt	-7.5	-13.5	nt	nt	nt
Cc1cccc[n+]1CC(=O)/C=C1\N(C)c2ccccc2C1(C)C	41.3*	0.8	3.8	3.4	nt	-13.8	47.1
CC(=O)c1cccc(NC(=O)c2cccc3c(-c4cccc(C(N)=O)c4)coc23)c1	-7.0	nt	-5.4	5.8	7.6	6.4	nt
O=C(N[C@@H](Cc1ccccc1)c1nc2ccccc2[nH]1)c1ccc([N+](=O)[O-])cc1	nt	nt	-0.7	-4.8	nt	nt	nt
COc1ccc(S[C@]2(C(=O)N3CCN(c4ncccn4)CC3)CC(=O)N(c3ccc(Cl)cc3)[C@@H]2c2ccc(OC)cc2)cc1	nt	nt	-5.7	1.6	nt	nt	nt
O=S(=O)(c1ccc(Cl)s1)N1CCC(c2nc3ccccc3o2)CC1	nt	nt	-2.0	1.9	nt	nt	nt
O=C(N/N=C/C1CC=CCC1)c1cc2ccccc2cc1O (centres undefined)	34.9*	-7.4	0.8	2.4	nt	34.7	4.4
